Key:
[1] = molecular target: T1, 5-hydroxytryptamine receptor 6 (Homo sapiens, UniProt P50406); assay: Displacement of [3H]LSD from human 5-hydroxytryptamine 6 receptor expressed in HeLa cells; type: cell-based
Summary of the method: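 Human cloned 5-HT6 receptor expressed in HeLa cells. Binding measured by [3H]LSD displacement and reported as pKi. Each value is the mean of at least three experiments, each within 0.3 of the mean.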

[2] = molecular target: 5-hydroxytryptamine receptor 6 (Rattus norvegicus) (UniProt P31388); assay: (§1) In vivo binding assay against rat 5-hydroxytryptamine 6 receptor using [125I]-SB-258,585; type: organism-based
Chain of 5-hydroxytryptamine receptor 6 (Rattus norvegicus) (P31388 whole entry): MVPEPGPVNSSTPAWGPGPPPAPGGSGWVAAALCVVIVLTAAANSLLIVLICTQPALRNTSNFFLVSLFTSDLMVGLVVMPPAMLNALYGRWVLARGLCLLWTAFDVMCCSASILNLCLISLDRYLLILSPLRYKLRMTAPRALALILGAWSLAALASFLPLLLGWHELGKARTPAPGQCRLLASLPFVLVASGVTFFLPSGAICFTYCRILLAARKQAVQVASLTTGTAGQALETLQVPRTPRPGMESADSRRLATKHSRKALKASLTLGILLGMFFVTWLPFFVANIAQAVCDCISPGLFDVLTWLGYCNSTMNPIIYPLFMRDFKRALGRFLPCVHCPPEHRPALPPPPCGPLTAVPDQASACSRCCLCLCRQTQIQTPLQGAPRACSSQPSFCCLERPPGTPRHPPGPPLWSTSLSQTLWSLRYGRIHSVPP
Summary of the method: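 Ex vivo assay: rats were dosed orally with vehicle or antagonist and killed after a 4 h pretreatment. Striatum was removed and homogenised, and a binding assay with the selective 5-HT6 radioligand was run on the tissue. ED50 was expressed as mg/kg po.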

[3] = molecular target: 5-hydroxytryptamine receptor 6 (Rattus norvegicus) (UniProt P31388); assay: as §1; type: functional, organism-based
Summary of the method: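 Ex vivo assay. Rats were given vehicle or antagonist orally with a 4 h pretreatment, then killed. Striatum was removed and homogenised, and a binding assay with a selective 5-HT6 radioligand was run on the tissue. Potency is expressed as oral ED50 (mg/kg).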

[4] = molecular target: T1, 5-hydroxytryptamine receptor 6; assay: Binding affinity against 5-hydroxytryptamine 6 receptor of human caudate
[5] = molecular target: T1, 5-hydroxytryptamine receptor 6; conditions: HeLa
[6] = molecular target: 5-hydroxytryptamine receptor 6 (Rattus norvegicus, UniProt P31388); assay: Binding affinity against 5-hydroxytryptamine 6 receptor of rat striatum; type: tissue-based
Chain of 5-hydroxytryptamine receptor 6 (Rattus norvegicus, UniProt P31388) (P31388 whole entry): as above

T1 sequence (P50406 whole entry): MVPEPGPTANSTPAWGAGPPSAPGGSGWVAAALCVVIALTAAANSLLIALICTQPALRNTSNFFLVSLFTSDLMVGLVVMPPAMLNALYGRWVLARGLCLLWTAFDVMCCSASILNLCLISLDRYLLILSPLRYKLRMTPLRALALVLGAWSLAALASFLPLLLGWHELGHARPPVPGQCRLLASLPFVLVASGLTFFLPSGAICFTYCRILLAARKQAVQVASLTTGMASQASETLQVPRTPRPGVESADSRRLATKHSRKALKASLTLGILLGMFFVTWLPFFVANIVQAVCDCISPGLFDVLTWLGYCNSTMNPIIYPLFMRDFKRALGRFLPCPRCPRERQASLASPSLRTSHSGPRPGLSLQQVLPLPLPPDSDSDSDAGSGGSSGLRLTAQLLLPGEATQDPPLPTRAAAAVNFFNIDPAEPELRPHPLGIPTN

Work on `Cc1cc2c(N3CCNCC3)cccc2n1S(=O)(=O)c1cccc(Cl)c1` yielded a Ki [1] of 0.398 nM.
With `O=S(=O)(c1ccccn1)n1ccc2c(N3CCNCC3)c(Cl)ccc21` the Ki [1] was 0.501 nM.
Molecule `O=S(=O)(c1ccccc1Cl)n1ccc2c(N3CCNCC3)cccc21` has a Ki [1] of 0.398 nM.
`N#Cc1ccc2c(ccn2S(=O)(=O)c2cccc(Cl)c2)c1N1CCNCC1` was tested, and the Ki [1] was 5.01 nM.
With `O=S(=O)(c1ccccc1)c1coc2c(N3CCNCC3)cccc12` the Ki [1] was 1.26 nM.
Work on `O=S(=O)(c1cccc2ccccc12)n1ccc2c(N3CCNCC3)c(Cl)ccc21` yielded a Ki [1] of 7.94 nM.
In the case of `Cc1c(S(=O)(=O)n2ccc3c(N4CCNCC4)cccc32)sc2ccc(Cl)cc12`, the Ki [1] is reported as 3.16 nM.
In the case of `O=S(=O)(c1cccc(Cl)c1)c1c[nH]c2c(N3CCNCC3)cccc12`, the Ki [1] is reported as 0.316 nM.
`O=S(=O)(c1ccccn1)n1ccc2c(N3CCNCC3)cccc21` was tested, and the Ki [1] was 1 nM.
`O=S(=O)(c1cccc(Cl)c1)n1cc(Cl)c2c(N3CCNCC3)cccc21` was tested, and the Ki [1] was 0.316 nM.
`O=S(=O)(c1ccc(Cl)cc1)n1ccc2c(N3CCNCC3)c(Cl)ccc21` gave a Ki [1] of 6.31 nM.
For `O=S(=O)(c1ccc(Cl)cc1)n1ccc2c(N3CCNCC3)cccc21`, the Ki [1] was 2 nM.
`COc1ccc(NS(=O)(=O)c2sc3ccc(Cl)cc3c2C)cc1N1CCNCC1` gave an ED50 [2] of 11 mg/kg.
In the case of `O=S(=O)(c1ccccc1)c1c[nH]c2c(N3CCNCC3)nccc12`, the Ki [1] is reported as 25.1 nM.
Work on `O=S(=O)(c1ccccc1Cl)n1ccc2c(N3CCNCC3)c(Cl)ccc21` yielded a Ki [1] of 1 nM.
Work on `O=S(=O)(c1ccc2ccccc2c1)n1ccc2c(N3CCNCC3)c(Cl)ccc21` yielded a Ki [1] of 25.1 nM.
Molecule `O=S(=O)(c1cccc(Cl)c1)n1ccc2c(N3CCNCC3)cccc21` has a Ki [1] of 0.251 nM.
In the case of `Cc1cn(S(=O)(=O)c2cccc(Cl)c2)c2cccc(N3CCNCC3)c12`, the Ki [1] is reported as 0.631 nM.
Work on `O=S(=O)(c1ccccc1)c1c[nH]c2c(N3CCNCC3)ccnc12` yielded a Ki [1] of 7.94 nM.
Work on `O=S(=O)(c1cccc(Cl)c1)n1ccc2c(N3CCNCC3)ccc(Cl)c21` yielded a Ki [1] of 0.316 nM.
With `Cn1cc(S(=O)(=O)c2cccc(Cl)c2)c2cccc(N3CCNCC3)c21` the ED50 [3] was 5 mg/kg and the Ki [1] was 2.51 nM.
With `O=S(=O)(c1ccccc1)n1ccc2c(N3CCNCC3)c(Cl)ccc21` the Ki [1] was 1.58 nM.
Work on `O=S(=O)(c1cccc(Cl)c1)n1ccc2c(N3CCNCC3)c(Cl)ccc21` yielded an ED50 [3] of 3 mg/kg, a Ki [4] of 7.94 nM and a pKb [5] of 7.2. It also gave a Ki [6] of 12.6 nM and a Ki [1] of 2.51 nM.
In the case of `O=S(=O)(c1ccccc1)c1csc2c(N3CCNCC3)cccc12`, the Ki [1] is reported as 0.501 nM.

Source: ChEMBL document CHEMBL1143480, “Bicyclic heteroarylpiperazines as selective brain penetrant 5-HT6 receptor antagonists” (Bioorg Med Chem Lett, 2005)
